Results as given in PubChem BioAssay.
The other results are listed elsewhere or left out. Active and inactive are the calls of the source.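 The calls were made as follows, unless noted: active = GFP response above 150% of the DMSO level; inconclusive = fewer than 70 events counted for a yeast strain; inactive = the rest.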

Assays:
[1] = hit retest on RPL19A-GFP reporter strain – cell-based, S. cerevisiae, flow cytometry, cherry picks, mother/daughter gates, confirmation (AID 2270;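 active = GFP response below 50% of the DMSO control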); conditions: 3 h, at 10 µM, stronger effect = lower value, 100 = same GFP as DMSO wells
[2] = yeast TOR pathway reporter LAP4-GFP change – cell-based, cherry picks, flow cytometry, mother/daughter gates, confirmation (AID 2271;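 active = GFP response above 150% of the DMSO control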;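 also: ratio of sample to DMSO plate mean so 100% equals DMSO level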); conditions: S. cerevisiae LAP4-GFP strain, 3 h, at 10 µM, stronger effect = higher value, 100 means same as DMSO control
Procedure, shortened: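 material = Alexa 633-stained baker's yeast GFP-fusion strain | amount = 0.2 OD600 cells | schedule = 30 °C, 3 h compound incubation, rotating | signal = GFP by flow cytometry | measure = per-gate (all, mother, daughter) GFP response vs DMSO | controls = positive rapamycin (400 ng/mL), negative DMSO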

[3] = TOR pathway reporter MEP2-GFP, retest of hits – S. cerevisiae, flow cytometry GFP, cherry picks, confirmation (AID 2272;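 active = GFP response above 150% of the DMSO control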;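 also: ratio of well signal to plate DMSO mean so 100% equals DMSO level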); conditions: S. cerevisiae MEP2-GFP strain, 3 h, at 10 µM, stronger effect = higher value
[4] = yeast AGP1-GFP fluorescence change, single-dose – cell-based, flow cytometry, S. cerevisiae, cherry picks, confirmation (AID 2273);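 also: median GFP channel fluorescence over the whole cell population gate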; conditions: S. cerevisiae AGP1-GFP strain, 3 h, at 10 µM
[5] = TOR pathway CIT2 reporter hit retest – S. cerevisiae, GFP fusion, cherry picks, mother/daughter gates, confirmation (AID 2274); conditions: S. cerevisiae CIT2-GFP strain, flow cytometry, 3 h, at 10 µM, stronger effect = higher value
[6] = green-channel fluorescence artefact in S. cerevisiae – s288c strain, artefact control for yeast TOR pathway GFP screen, dose response (AID 2757;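 active = fluorescence span over the dose series, or activity score, above about 33, limit read from the data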;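 also: thousands of bead-calibrated equivalent soluble fluorophore molecules from median cell fluorescence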); conditions: 520 nm autofluorescence, flow cytometry, 3 h, at 33 µM, stronger effect = higher value, zero means same as solvent-only cells
[7] = measured here: daughter cell gate
[8] = measured here: mother cell gate
[9] = measured here: daughter cell gate response
[10] = measured here: mother cell gate response

| Compound | GFP response vs DMSO [1] | GFP response vs DMSO [1, 7] [%] | GFP response vs DMSO [1, 8] [%] | GFP response relative to DMSO [2] | GFP response relative to DMSO [2, 9] [%] | GFP response relative to DMSO [2, 10] [%] | GFP response vs DMSO [3] | GFP response, % of DMSO [4] | GFP response, % of DMSO [5] | GFP response, % of DMSO [5, 7] [%] | GFP response, % of DMSO [5, 8] [%] | fluorescence change (kMESF span) [6] |
| --- | --- | --- | --- | --- | --- | --- | --- | --- | --- | --- | --- | --- |
| Cc1ccc(C(=O)c2nocc2C(=O)c2cccs2)cc1 | 98.7% (inactive) | 93.6 | 99.8 | 123% (inactive) | 111 | 128 | 95.4% (inactive) | 89.9% (inactive) | 80.6% (inactive) | 79.7 | 80.5 | – |
| O=C(N/N=C/c1ccc(OCCCF)cc1)c1cc(OCC(F)(F)F)ccc1OCC(F)(F)F | 98% (inactive) | 100 | 98.2 | 97.4% (inactive) | 98.7 | 101 | 102% (inactive) | 97.2% (inactive) | 95.2% (inactive) | 94.8 | 97.7 | – |
| Cc1cc(C)c(C)c(S(=O)(=O)ON2C(=O)c3ccccc3C2=O)c1C | 103% (inactive) | 97.5 | 94.1 | 206% (active) | 170 | 204 | 114% (inactive) | 97.3% (inactive) | 105% (inactive) | 113 | 91 | – |
| CCOC(=O)C1(Cc2ccccc2Cl)CCN(C(=O)CCn2ccnc2C)CC1 | 96.6% (inactive) | 97.3 | 97.2 | 101% (inactive) | 104 | 99.5 | 99.5% (inactive) | 100% (inactive) | 97.8% (inactive) | 98.3 | 98 | – |
| Cc1ccc(N2C(=O)C(Cl)=C(Nc3c(C)n(C)n(-c4ccccc4)c3=O)C2=O)cc1 | 96.9% (inactive) | 93.9 | 96.1 | 101% (inactive) | 101 | 101 | 101% (inactive) | 105% (inactive) | 100% (inactive) | 103 | 100 | – |
| COc1ccc(N/N=C(\C#N)C(N)=O)cc1 | 83.7% (inactive) | 64.6 | 83.7 | 166% (active) | 136 | 185 | 141% (inactive) | 125% (inactive) | 136% (inactive) | 114 | 135 | – |
| Cc1sc(NC(=O)c2ccco2)nc1-c1ccccc1 | 93.8% (inactive) | 92.2 | 93.6 | 111% (inactive) | 105 | 113 | 102% (inactive) | 89.5% (inactive) | 102% (inactive) | 98.1 | 101 | – |
| CC(=O)N(C1=C(Cl)C(=O)c2ccccc2C1=O)C1CCCCC1 | 22.6% (active) | 92.8 | 23.1 | 72.2% (inactive) | 113 | 73.7 | 97.8% (inactive) | 34.1% (inactive) | 69.1% (inactive) | 93.2 | 54.7 | – |
| CC1=NOC(=O)/C1=C\c1ccc(-c2cc(Cl)ccc2Cl)o1 | 97.1% (inactive) | 93.9 | 91.6 | 195% (active) | 176 | 186 | 118% (inactive) | 100% (inactive) | 114% (inactive) | 121 | 102 | – |
| COC(=O)c1cc(NC(=O)c2c(Cl)nc3sccn23)cc(C(=O)OC)c1 | 97% (inactive) | 98.6 | 96.9 | 92.8% (inactive) | 92.8 | 92.9 | 102% (inactive) | 90% (inactive) | 99.7% (inactive) | 101 | 99.7 | – |
| Cc1ccc2[nH]cc(/C=C/c3cc[n+](C)cc3)c2c1 | 106% (inactive) | 106 | 105 | 153% (active) | 156 | 154 | 170% (inactive) | 116% (inactive) | 147% (inactive) | 156 | 140 | – |
| O=c1/c(=C/c2cccc3ccccc23)sc2ncnn12 | 112% (inactive) | 113 | 107 | 185% (active) | 177 | 180 | 116% (inactive) | 91.2% (inactive) | 112% (inactive) | 122 | 100 | – |
| COc1ccccc1N1C(=O)c2cccc3c(C(=O)O)ccc(c23)C1=O | 98.8% (inactive) | 99.1 | 98.7 | 101% (inactive) | 101 | 98.3 | 105% (inactive) | 97.4% (inactive) | 99.7% (inactive) | 101 | 98.5 | – |
| CCN1/C(=C/C(C)=C/c2sc3ccccc3[n+]2CC)Sc2ccccc21 | 79.8% (inactive) | 61.3 | 72.1 | 243% (active) | – | 211 | 133% (inactive) | 101% (inactive) | 100% (inactive) | 83.4 | 97.7 | – |
| Cc1cccc(C)c1NC(=O)C(Cl)C(=O)c1ccccc1 (stereo not given) | 89.9% (inactive) | 87.6 | 82.5 | 241% (active) | 168 | 252 | 100% (inactive) | 101% (inactive) | 99.7% (inactive) | 95.4 | 87.8 | 0 (inactive) |
| Cc1ccc(/C=C2/C(=O)ON=C2c2ccccc2)o1 | 90.4% (inactive) | 87.7 | 82.8 | 250% (active) | – | 219 | 129% (inactive) | 88.4% (inactive) | 92.1% (inactive) | 90.9 | 77 | – |
| O=[N+]([O-])c1ccc(Cl)cc1Sc1ccccn1 | 105% (inactive) | 108 | 104 | 94.1% (inactive) | 96 | 91.3 | 112% (inactive) | 102% (inactive) | 111% (inactive) | 110 | 108 | – |
| C[n+]1ccc(/C=C/c2c[nH]c3ccccc23)cc1 | 107% (inactive) | 105 | 107 | 143% (inactive) | 143 | 143 | 187% (active) | 107% (inactive) | 145% (inactive) | 142 | 146 | 5.54 (inactive) |
| Nc1c(C(=O)c2cccs2)sc2nsc(SCCN3CCCCC3)c12 | 114% (inactive) | 110 | 118 | 142% (inactive) | 128 | 158 | 241% (active) | 107% (inactive) | 160% (active) | 149 | 173 | 17.9 (inactive) |
| Cc1nn2c(NCc3ccccn3)c3c(nc2c1-c1ccccc1)CCC3 | 106% (inactive) | 85.7 | 93.7 | 132% (inactive) | – | 114 | 120% (inactive) | 103% (inactive) | 100% (inactive) | 95.8 | 85.9 | – |
| COc1cc(/C=C2/N=C(c3ccccc3)OC2=O)c(F)cc1OCc1ccccc1 | 99.1% (inactive) | 100 | 98 | 98.9% (inactive) | 102 | 98.4 | 101% (inactive) | 108% (inactive) | 106% (inactive) | 105 | 106 | – |
| CCCNC(=O)COC(=O)c1ccc(S(=O)(=O)N2CCCC2)cc1 | 97.2% (inactive) | 89.4 | 88.1 | 94.9% (inactive) | 82.6 | – | 98.8% (inactive) | 99.8% (inactive) | 99.7% (inactive) | 90.5 | 78.8 | – |
| O=C1Oc2ccccc2C(=O)/C1=C/c1ccccc1O | 91.3% (inactive) | 89.3 | 80.2 | 394% (active) | 246 | 373 | 105% (inactive) | 91% (inactive) | 79.8% (inactive) | 91.7 | 67.7 | 0.71 (inactive) |
| Cc1ccc(CS(=O)(=O)c2ncc(Cl)c(C(=O)Nc3nnc(C(C)C)s3)n2)cc1 | 96.2% (inactive) | 96.1 | 94 | 108% (inactive) | – | 99.5 | 103% (inactive) | 100% (inactive) | 101% (inactive) | 94 | 100 | – |
| COc1ccc(C(=O)NC(=S)NNC(=O)CCc2ccccc2)cc1 | 106% (inactive) | 104 | 106 | 188% (active) | 173 | 189 | 116% (inactive) | 87.7% (inactive) | 101% (inactive) | 104 | 93.3 | 0.3 (inactive) |
| C/C(=N\Nc1ncnc2sc(C)c(C)c12)c1ccccn1 | 194% (inactive) | 112 | 175 | 434% (active) | – | 395 | 967% (active) | 107% (inactive) | 449% (active) | 118 | 921 | – |
| CCCc1cc(NCc2ccccn2)n2nc(C)c(-c3ccccc3)c2n1 | 108% (inactive) | 88 | 91.2 | 172% (active) | – | 148 | 143% (inactive) | 107% (inactive) | 92.6% (inactive) | 81.7 | 77.3 | – |
